# Measurements published in ChEMBL document CHEMBL5724801, “EUbOPEN Chemogenomics Library - Multiplex” (2024).
# Where “and” joins values, the source holds several entries; their conditions need not be identical. Identical values can stand only once.
# Test system: U2OS
# Assay: Multiplex assay against U2OS
# Format: toxicity, cell-based
# Settings: human
# Outline: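 Cells were classed with CellPathfinder machine-learning gating, first as Hoechst high-intensity objects or normal cells, then (normal cells) as healthy, pyknosed or fragmented nuclei, and finally (pyknosed cells) as mitotic or apoptotic. Staining of live cells at seeding used Hoechst33342, BioTracker Green Microtubule Cytoskeleton Dye, MitoTracker Red and Annexin V Alexa Fluor 680, with imaging on a CQ1 microscope at 37°C and 5% CO2 after compound addition. Tubulin, mitochondrial-mass and membrane-permeability phenotypes are per cents of healthy-nucleus cells.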
# [1] = 12 h, 1 µM, compound concentration 1 uM
# [2] = 12 h, 10 µM, compound concentration 10 uM
# [3] = 24 h, 1 µM, compound concentration 1 uM
# [4] = 24 h, 10 µM, compound concentration 10 uM
# [5] = 48 h, 1 µM, compound concentration 1 uM
# [6] = 48 h, 10 µM, compound concentration 10 uM
smiles,measurement,setting,value
Cc1noc(C)c1-c1cnc2c(-c3ccc(C(=O)O)cc3)cn([C@@H](C)c3ccccn3)c2c1 [PLX-51107],Population Apoptotic (%),[1],28.33% and 48.15%
same,Population Fragmented Nuclei (%),[1],2.1% and 1.04%
same,Population Healthy Nuclei (%),[1],85.32% and 84.97%
same,Population Hoechst High Intensity Objects (%),[1],0%
same,Population Membrane Permeable-Phenotype (%),[1],0.25% and 4.88%
same,Population Mitochondria Different-Phenotype (%),[1],0% and 5.49%
same,Population Mitotic Cells (%),[1],71.67% and 51.85%
same,Population Normal (%),[1],100%
same,Population Pyknosed Nuclei (%),[1],12.58% and 13.99%
same,Population Tubulin-Different-Phenotype (%),[1],0.74% and 3.05%
same,Total Cell Count,[1],477 and 193
same,Population Apoptotic (%),[2],30.77% and 33.33%
same,Population Fragmented Nuclei (%),[2],2.92% and 1.9%
same,Population Healthy Nuclei (%),[2],82.47% and 82.91%
same,Population Hoechst High Intensity Objects (%),[2],0%
same,Population Membrane Permeable-Phenotype (%),[2],1.36% and 3.05%
same,Population Mitochondria Different-Phenotype (%),[2],0.27% and 7.63%
same,Population Mitotic Cells (%),[2],69.23% and 66.67%
same,Population Normal (%),[2],100%
same,Population Pyknosed Nuclei (%),[2],14.61% and 15.19%
same,Population Tubulin-Different-Phenotype (%),[2],1.36% and 1.53%
same,Total Cell Count,[2],445 and 158
same,Population Apoptotic (%),[3],32.76% and 59.26%
same,Population Fragmented Nuclei (%),[3],3.22% and 5.11%
same,Population Healthy Nuclei (%),[3],87.88% and 85.04%
same,Population Hoechst High Intensity Objects (%),[3],0%
same,Population Membrane Permeable-Phenotype (%),[3],0.52% and 4.29%
same,Population Mitochondria Different-Phenotype (%),[3],0.35% and 3.86%
same,Population Mitotic Cells (%),[3],67.24% and 40.74%
same,Population Normal (%),[3],100%
same,Population Pyknosed Nuclei (%),[3],8.9% and 9.85%
same,Population Tubulin-Different-Phenotype (%),[3],0.52% and 2.15%
same,Total Cell Count,[3],652 and 274
same,Population Apoptotic (%),[4],43.37% and 43.48%
same,Population Fragmented Nuclei (%),[4],5.51% and 6.04%
same,Population Healthy Nuclei (%),[4],79.23% and 81.32%
same,Population Hoechst High Intensity Objects (%),[4],0%
same,Population Membrane Permeable-Phenotype (%),[4],0.93% and 2.7%
same,Population Mitochondria Different-Phenotype (%),[4],0% and 4.73%
same,Population Mitotic Cells (%),[4],56.63% and 56.52%
same,Population Normal (%),[4],100%
same,Population Pyknosed Nuclei (%),[4],15.26% and 12.64%
same,Population Tubulin-Different-Phenotype (%),[4],0.46% and 0.68%
same,Total Cell Count,[4],544 and 182
same,Population Apoptotic (%),[5],51.49% and 72.73%
same,Population Fragmented Nuclei (%),[5],10.29% and 4.03%
same,Population Healthy Nuclei (%),[5],80.83% and 86.62%
same,Population Hoechst High Intensity Objects (%),[5],0%
same,Population Membrane Permeable-Phenotype (%),[5],0.44% and 2.21%
same,Population Mitochondria Different-Phenotype (%),[5],0.11% and 1.47%
same,Population Mitotic Cells (%),[5],48.51% and 27.27%
same,Population Normal (%),[5],100%
same,Population Pyknosed Nuclei (%),[5],8.88% and 9.34%
same,Population Tubulin-Different-Phenotype (%),[5],0.44% and 1.47%
same,Total Cell Count,[5],1137 and 471
same,Population Apoptotic (%),[6],58.54% and 60.87%
same,Population Fragmented Nuclei (%),[6],17.75% and 9.91%
same,Population Healthy Nuclei (%),[6],65.96% and 70.26%
same,Population Hoechst High Intensity Objects (%),[6],0%
same,Population Membrane Permeable-Phenotype (%),[6],0.6% and 1.84%
same,Population Mitochondria Different-Phenotype (%),[6],0% and 2.45%
same,Population Mitotic Cells (%),[6],41.46% and 39.13%
same,Population Normal (%),[6],100%
same,Population Pyknosed Nuclei (%),[6],16.29% and 19.83%
same,Population Tubulin-Different-Phenotype (%),[6],1.2% and 0.61%
Cl.c1ccc2c(c1)CCC[C@H]2Nc1nc2ccccc2[nH]1,Population Apoptotic (%),[1],51.52% and 50%
same,Population Fragmented Nuclei (%),[1],1.35% and 1.11%
same,Population Healthy Nuclei (%),[1],89.73% and 86.67%
same,Population Hoechst High Intensity Objects (%),[1],0%
same,Population Membrane Permeable-Phenotype (%),[1],0.9% and 4.49%
same,Population Mitochondria Different-Phenotype (%),[1],0% and 8.33%
same,Population Mitotic Cells (%),[1],48.48% and 50%
same,Population Normal (%),[1],100%
same,Population Pyknosed Nuclei (%),[1],8.92% and 12.22%
same,Population Tubulin-Different-Phenotype (%),[1],0.9% and 0.64%
same,Total Cell Count,[1],370 and 180
same,Population Apoptotic (%),[2],34.15% and 18.18%
same,Population Fragmented Nuclei (%),[2],1.73% and 1.16%
same,Population Healthy Nuclei (%),[2],88.15% and 86.13%
same,Population Hoechst High Intensity Objects (%),[2],0%
same,Population Membrane Permeable-Phenotype (%),[2],1.96% and 2.01%
same,Population Mitotic Cells (%),[2],65.85% and 81.82%
same,Population Normal (%),[2],100%
same,Population Pyknosed Nuclei (%),[2],10.12% and 12.72%
same,Population Tubulin-Different-Phenotype (%),[2],1.96% and 2.01%
same,Total Cell Count,[2],405 and 173
same,Population Apoptotic (%),[3],36.36% and 51.52%
same,Population Fragmented Nuclei (%),[3],1.17% and 2.47%
same,Population Healthy Nuclei (%),[3],92.41% and 83.95%
same,Population Hoechst High Intensity Objects (%),[3],0.19% and 0%
same,Population Membrane Permeable-Phenotype (%),[3],0.42% and 2.94%
same,Population Mitochondria Different-Phenotype (%),[3],0.21% and 7.35%
same,Population Mitotic Cells (%),[3],63.64% and 48.48%
same,Population Normal (%),[3],99.81% and 100%
same,Population Pyknosed Nuclei (%),[3],6.42% and 13.58%
same,Population Tubulin-Different-Phenotype (%),[3],0.21% and 1.47%
same,Total Cell Count,[3],515 and 243
same,Population Apoptotic (%),[4],40% and 51.85%
same,Population Fragmented Nuclei (%),[4],2.23% and 2.74%
same,Population Healthy Nuclei (%),[4],89.41% and 84.93%
same,Population Hoechst High Intensity Objects (%),[4],0%
same,Population Membrane Permeable-Phenotype (%),[4],1.87% and 2.69%
same,Population Mitochondria Different-Phenotype (%),[4],0.42% and 8.06%
same,Population Mitotic Cells (%),[4],60% and 48.15%
same,Population Normal (%),[4],100%
same,Population Pyknosed Nuclei (%),[4],8.36% and 12.33%
same,Population Tubulin-Different-Phenotype (%),[4],1.87% and 1.08%
same,Total Cell Count,[4],538 and 219
same,Population Apoptotic (%),[5],36.59% and 47.06%
same,Population Fragmented Nuclei (%),[5],3.12% and 2.18%
same,Population Healthy Nuclei (%),[5],88.61% and 85.44%
same,Population Hoechst High Intensity Objects (%),[5],0%
same,Population Membrane Permeable-Phenotype (%),[5],0.46% and 2.27%
same,Population Mitochondria Different-Phenotype (%),[5],0.11% and 6.25%
same,Population Mitotic Cells (%),[5],63.41% and 52.94%
same,Population Normal (%),[5],100%
same,Population Pyknosed Nuclei (%),[5],8.27% and 12.38%
same,Population Tubulin-Different-Phenotype (%),[5],0.57% and 0.85%
same,Total Cell Count,[5],992 and 412
same,Population Apoptotic (%),[6],41.57% and 48.08%
same,Population Fragmented Nuclei (%),[6],2.25% and 2.98%
same,Population Healthy Nuclei (%),[6],88.65% and 82.93%
same,Population Hoechst High Intensity Objects (%),[6],0% and 0.27%
same,Population Membrane Permeable-Phenotype (%),[6],1.5% and 3.92%
same,Population Mitochondria Different-Phenotype (%),[6],0% and 3.92%
same,Population Mitotic Cells (%),[6],58.43% and 51.92%
same,Population Normal (%),[6],100% and 99.73%
same,Population Pyknosed Nuclei (%),[6],9.1% and 14.09%
same,Population Tubulin-Different-Phenotype (%),[6],1.5% and 2.61%
same,Total Cell Count,[6],978 and 370
